Bioassay records: PubChem, Sanford-Burnham Center for Chemical Genomics
An excerpt weighted towards active compounds, which were near 0.79% of everything screened.
hIAP act = human IAP activation; P09923; purified human IAP, CDP-Star luminescence, 30 min; active compounds read high; 1 = vehicle-only enzyme, 0 = enzyme-free background; activation factor at 10 µM; hit rate 0.16% among 330,000;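 active means activation factor of the enzyme at least 2-fold when tested at 20 µM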
Target sequence (P09923 whole entry, looked up): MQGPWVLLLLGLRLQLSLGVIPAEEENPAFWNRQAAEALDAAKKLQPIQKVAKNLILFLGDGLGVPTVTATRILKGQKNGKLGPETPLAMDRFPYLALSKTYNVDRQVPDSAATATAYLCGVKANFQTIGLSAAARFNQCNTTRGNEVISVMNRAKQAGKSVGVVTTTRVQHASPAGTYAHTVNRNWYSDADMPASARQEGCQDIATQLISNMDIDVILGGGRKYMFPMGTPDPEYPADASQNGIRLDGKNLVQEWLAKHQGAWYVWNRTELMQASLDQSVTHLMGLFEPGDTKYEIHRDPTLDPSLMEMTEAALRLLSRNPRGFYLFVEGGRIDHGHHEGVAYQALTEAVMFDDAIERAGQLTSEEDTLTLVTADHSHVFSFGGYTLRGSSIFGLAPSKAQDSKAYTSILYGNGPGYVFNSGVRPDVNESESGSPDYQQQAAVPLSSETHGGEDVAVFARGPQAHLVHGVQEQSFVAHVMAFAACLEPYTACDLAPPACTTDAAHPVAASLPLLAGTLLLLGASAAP
mIAP inh = mouse IAP inhibition | purified mouse IAP, CDP-Star luminescence, 30 min | inhibition, % at 10 µM | hit rate 0.2% among 330,000;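 active means inhibition of at least 40% at 10 µM in the primary screen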
bIAP inh = intestinal alkaline phosphatase (bovine) inhibition. purified bovine IAP, CDP-star luminescence, 30 min. inhibition, % at 20 µM. 190,000 tested, under 10 active;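 active means over 50% inhibition of intestinal alkaline phosphatase at 20 µM in the single-dose screen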
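Incubation: 30 min reaction at room temperature / Material: purified bovine intestinal alkaline phosphatase (IAP) enzyme / Input: enzyme at 1/65,000,000 dilution / Dosing: 20 µM single dose / Signal: CDP-star luminescence signal / Reagent: CDP-star chemiluminescent phosphatase substrate, 30 µM final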
hIAP inh = human IAP inhibition. P09923. purified IAP, CDP-Star luminescence, 30 min. inhibition, % at 10 µM. hit rate 0.12% among 330,000;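 active means inhibition reaching a set limit with compound at 10 µM in the primary screen, cut at about 35% in these data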
mIAP act = mouse IAP activation. hit rate 0.24% among 330,000. muIAP, CDP-Star luminescence, 30 min; active compounds read high; 1 = vehicle-only enzyme signal, 0 = enzyme-free wells. AID 2805. activation factor at 10 µM;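 active means activation factor of at least 2 at 20 µM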
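System: Mouse IAP enzyme | Also added: CDP-Star substrate | Dosing: Compounds dispensed in DMSO | Schedule: 30 min enzyme-substrate-compound incubation at room temperature | Technique: Chemiluminescence readout | Control set: DMSO-only wells and no-enzyme negative control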
bIAP act = increases bovine intestinal alkaline phosphatase activity; purified bovine IAP, CDP-star luminescence, 30 min; active compounds read high; fold of DMSO-control signal, blank-subtracted; activation factor at 20 µM; hit rate 0.17% among 200,000; AID 1016;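 active means activation factor of 2 or more at 20 µM, a signal rise over negative controls twice the positive control's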
hIAP act conf = human IAP activation confirmation | shares compounds with hIAP act | purified IAP, CDP-Star luminescence, 30 min; active compounds read low | activation (%Activity, negative = activation), % at 8.3 µM | hit rate 10% among 880;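 active means at least twofold enzyme activation in any of six single-dose repeats, which the averaged readout prints as negative percent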
Numbers stand for hits; - = inactive; . = no result given.

SMILES | hIAP act | mIAP inh | bIAP inh | hIAP inh | mIAP act | bIAP act | hIAP act conf
Cn1cc(/C=C(\NC(=O)c2ccccc2Cl)C(=O)NCCN2CCOCC2)c2ccccc21 | - | - | . | 38.0 | - | . | -
CC(=O)c1n[nH]nc1Nc1nc(C)cc(C)n1 | 2.2 | - | - | - | - | - | -
O=C1C2CC=CCC2C(=O)N1c1n[nH]c(-c2ccccc2)n1 (stereo not drawn) | - | - | . | 92 | - | - | -
CC(C)CC(=O)Nc1ccc(C(=O)NNC(=S)NC(=O)C2CCCCC2)cc1 | 2.62 | - | - | - | - | - | -
Cn1ncc2c1ncn1nc(CCc3ccccc3)nc21 | - | - | - | 38.8 | - | - | -
COc1ccccc1C1=NN(C2=NN=C(N)Cc3ncnn32)C(O)(C(F)(F)F)C1 (stereo not drawn) | 2.8 | - | - | - | - | - | -
C/C(=N\NC(=O)C1CCCC1)c1ccc(C(C)C)cc1 | - | - | . | - | - | . | .
CCCn1c(O)c(N=Nc2ccc3ccccc3n2)c2ccccc21 | - | - | - | - | - | - | .
CCOc1cccc(/C=N/NC(=S)Nc2cc(S(=O)(=O)N3CCOCC3)ccc2N2CCOCC2)c1O | 2.1 | - | - | - | - | - | -
Cc1ccc(Cl)cc1N1CCN(C(=O)c2ccccc2SCC(=O)N2CCCC2)CC1 | - | - | . | - | - | . | .
O=C(NNC(=O)c1cc(Br)ccc1O)c1csc(N2CCOCC2)n1 | 2.43 | - | . | - | - | . | -
Cc1nnc(NC(=O)CSc2n[nH]c(-c3ccccc3C)n2)s1 | - | - | . | 41.3 | - | . | -
COc1cccc(/C=N/Nc2ccc([N+](=O)[O-])cc2)c1O | - | - | . | 37.2 | - | . | -
Cc1ccc(S(=O)(=O)CC(C)(O)CS(=O)(=O)c2ccc(C)cc2)cc1 | - | - | . | - | - | . | .
Cc1ccc(Cl)c(OCC(=O)Nc2ccc3c(c2)OCCO3)c1 | - | - | - | - | - | - | .
CCCN1C=CC(=CC=C(C#N)C#N)C=C1 | - | - | . | - | - | . | .
O=C(NCCN1CCN(c2ccccc2)CC1)Nc1cccc(Br)c1 | - | - | . | - | - | . | .
COc1ccc(-c2cc(C(=O)NNC(=O)c3csc(N4CCOCC4)n3)c3ccccc3n2)cc1OC | 2.35 | - | . | - | - | . | -
CCOc1cc(/C=N/NC(=O)C(=O)N/N=C/c2ccc(O)c(OCC)c2)ccc1O | - | - | . | 38.1 | - | . | -47.6
COc1ccc2oc(C(=O)NCC(c3ccco3)N(C)C)c(C)c2c1 (stereo not drawn) | - | - | . | - | - | . | .
O=C(CCC(=O)N(CC(=O)NC1CCCC1)Cc1ccc(F)cc1)Nc1nccs1 | - | - | . | - | - | . | .
Oc1c(N=Nc2ccccc2)sc2ccccc12 | - | - | . | 38.3 | - | . | -
O=C(NC1CCN(C(=O)Nc2cccc(Cl)c2)CC1)c1ccccc1 | - | - | . | - | - | . | .
COc1cc(/C=C2/C(=O)NN(c3cccc(F)c3)C2=O)ccc1OC(=O)c1ccco1 | - | - | - | - | - | 2.1 | .
Cc1nc2c3ccccc3nc(NNC(=O)CCC(=O)NCCC(C)C)n2n1 | 2.1 | - | - | - | - | - | -64
SMILES | hIAP act | mIAP inh | bIAP inh | hIAP inh | mIAP act | bIAP act | hIAP act conf
COc1cccc(-c2csc(NC(=O)C3CC3)n2)c1 | - | - | - | - | - | - | .
Cc1ccccc1C(=O)N1CCN(c2ccc([N+](=O)[O-])c(NCc3ccco3)c2)CC1 | - | - | - | - | - | - | .
C=CCN=C(NC#N)SCCc1ccccc1 | - | - | - | - | - | - | .
CSCCC(NC(=O)c1ccccc1Cl)C(=O)NNC(=O)c1ccccc1O (stereo not drawn) | - | - | . | - | - | . | .
Cc1cc(C2N=C(N)Nc3nc4ccccc4n32)c(C)n1-c1ccccc1Cl (stereo not drawn) | - | - | - | - | - | 4.1 | .
COc1c(Cl)cc(C(=O)NN)cc1Cl | - | - | - | - | - | - | .
